Data: ChEMBL document CHEMBL1136796 (J Med Chem, 2003)
Where a name gives a salt, the structure may show the parent alone.

Legend:
[1] = system: RKO; test: Cytotoxic activity against human colon adenocarcinoma RKO cells without ectopic inducible expression of cyclin-dependent kinase inhibitor p27kip1; type: functional, cell-based
[2] = system: SF-268; test: Cytotoxic activity against cellular metabolic activity of Glioma SF-268 tumor cell line using XTT proliferation assay after incubation with the compound for 48 h; type: functional, cell-based; conditions: Homo sapiens, SF-268, 48 h
[3] = system: RKO; test: Cytotoxic activity against human colon adenocarcinoma RKO cells with ectopic inducible expression of cyclin-dependent kinase inhibitor p27kip1; type: functional, cell-based
[4] = system: NCI-H460; test: Cytotoxic activity against cellular metabolic activity of Lung NCI-H460 tumor cell line using XTT proliferation assay after incubation with the compound for 48 h; type: functional, cell-based; conditions: Homo sapiens, NCI-H460, 48 h
In short: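 NCI-H460 human lung tumor cells seeded at 1 × 10^3 cells/well in microtiter plates and exposed to a range of compound concentrations for 48 h. Proliferation read as cellular metabolic activity by XTT. At least two replicates (n = 2); IC50 obtained from dose–response curves by nonlinear regression.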

[5] = system: KB; test: Cytotoxic activity against cellular metabolic activity of Cervix KB/HeLa tumor cell line using XTT proliferation assay after incubation with the compound for 48 h; type: functional, cell-based; conditions: Homo sapiens
[6] = system: K562; test: In vitro inhibitory concentration against human chronic myelogenous leukemia K562 cell growth; type: functional, cell-based
[7] = system: SK-OV-3; test: Cytotoxic activity against cellular metabolic activity of Ovary SKOV3 tumor cell line using XTT proliferation assay after incubation with the compound for 48 h; type: functional, cell-based; conditions: Homo sapiens, SK-OV-3, 48 h
[8] = target: Tubulin (Sus scrofa, UniProt P02554+P02550); test: In vitro inhibition of maximum porcine tubulin assembly rate after 20 min at 37 degrees C; type: functional
[9] = system: RXF 944; test: Tested for induction of cellular death in Human renal RXF 944L tumor cell line in Propidium Iodide Monolayer Assay; type: functional, cell-based
In short: (§1)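 Propidium iodide monolayer assay: cells seeded at 1 × 10^5 or 5 × 10^4 cells/mL, 24 h recovery, drug in triplicate for 3–6 days by doubling time; PI 25 μg/mL added, fluorescence (ex 530/em 620 nm) read before and after freezing at −18 °C for 24 h; viable cells from the difference; % T/C versus concentration.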

[10] = system: NCI-H460; test: Tested for induction of cellular death in Human lung H-460 tumor cell line in Propidium Iodide Monolayer Assay; type: functional, cell-based; in short: as §1
[11] = system: MCF7; test: Tested for induction of cellular death in Human breast MCF-7 tumor cell line in Propidium Iodide Monolayer Assay; type: functional, cell-based; in short: as §1
[12] = system: SF-268; test: Tested for induction of cellular death in Human ZNS SF-268 tumor cell line in Propidium Iodide Monolayer Assay; type: functional, cell-based; in short: as §1
[13] = system: Lung LXF 629L tumor cell line; test: Tested for induction of cellular death in Human lung LXF 629L tumor cell line in Propidium Iodide Monolayer Assay; type: functional, cell-based; in short: as §1
[14] = species on record: Sus scrofa; test: In vitro inhibitory concentration against tubulin assembly; type: functional
[15] = system: MAXF401 cell line; test: Tested for induction of cellular death in Human breast 401NL tumor cell line in Propidium Iodide Monolayer Assay; type: functional, cell-based; in short: as §1
[16] = system: LXFL 529; test: Tested for induction of cellular death in Human lung LXF 529L tumor cell line in Propidium Iodide Monolayer Assay; type: functional, cell-based; in short: as §1
[17] = system: LT12 tumor cell line; test: Antiproliferative activity against LT12 phenotype LT12 MDR tumor cell line; type: functional, cell-based; conditions: Rattus norvegicus
[18] = system: LT12 tumor cell line; test: Antiproliferative activity against LT12 tumor cell line; type: functional, cell-based; conditions: Rattus norvegicus
[19] = system: P388 (Mus musculus); test: Antiproliferative activity against P388 tumor cell line
[20] = system: P388/ADR; test: Antiproliferative activity against P388 phenotype P388 ADR tumor cell line; type: functional, cell-based; conditions: Mus musculus
[21] = system: L1210; test: Antiproliferative activity against L1210 phenotype L1210 VCR tumor cell line; type: functional, cell-based; conditions: Mus musculus
[22] = system: L1210; test: Antiproliferative activity against L1210 tumor cell line; type: functional, cell-based; conditions: Mus musculus
[23] = system: HeLa (Homo sapiens); test: Effective concentration required to arrest propidium iodide stained KB/HeLa cells in G2/M phase

COc1cc2c(c(OC)c1OC)-c1ccc(OC)c(=O)cc1[C@@H](NC(C)=O)CC2 [COLCHICINE]
IC50 [1]: 20 nM
IC50 [2]: 50 nM
IC50 [3]: > 10000 nM
IC50 [4]: 70 nM
IC50 [5]: 30 nM
IC50 [6]: 20 nM
IC50 [7]: 50 nM

COC(=O)c1cc(C=C2c3ccccc3C(=O)c3ccccc32)ccc1O
IC50 [8]: > 10000 nM
IC50 [6]: 1400 nM

O=C1c2ccccc2C(=Cc2ccc(OCc3ccccc3)cc2)c2ccccc21
IC50 [8]: > 10000 nM
IC50 [6]: 22000 nM

CC[C@]1(O)C[C@@H]2CN(CCc3c([nH]c4ccccc34)[C@@](C(=O)OC)(c3cc4c(cc3OC)N(C)[C@H]3[C@@](O)(C(=O)OC)[C@H](OC(C)=O)[C@]5(CC)C=CCN6CC[C@]43[C@@H]65)C2)C1 [VINBLASTINE SULFATE]
IC50 [6]: 1 nM

O=C1c2ccccc2C(=Cc2cc(Cl)cc(Cl)c2)c2ccccc21
IC50 [8]: > 10000 nM
IC50 [6]: 6000 nM

COc1ccc(C=C2c3ccccc3C(=O)c3ccccc32)cc1
IC50 [9]: 700 nM
IC50 [8]: 760 nM
IC50 [10]: 500 nM
IC50 [6]: 60 nM
IC50 [11]: 560 nM
IC50 [12]: 890 nM
IC50 [13]: 130 nM
IC50 [14]: < 1000 nM
IC50 [15]: 300 nM
IC50 [16]: 260 nM

COc1ccc(C=C2c3ccccc3C(=O)c3ccccc32)cc1OC
IC50 [8]: 1700 nM
IC50 [6]: 600 nM

CC[C@]1(O)C[C@@H]2CN(CCc3c([nH]c4ccccc34)[C@@](C(=O)OC)(c3cc4c(cc3OC)N(C)[C@H]3[C@@](O)(C(N)=O)[C@H](O)[C@]5(CC)C=CCN6CC[C@]43[C@@H]65)C2)C1 [VINDESINE]
IC50 [17]: 260 nM
IC50 [18]: 1 nM
IC50 [19]: 10 nM
IC50 [20]: 1100 nM
IC50 [21]: > 5000 nM
IC50 [22]: 20 nM

COc1cc(CC2c3ccccc3C(=O)c3ccccc32)cc(OC)c1
IC50 [8]: 10000 nM

CC(C)(C)c1cc(C=C2c3ccccc3C(=O)c3ccccc32)cc(C(C)(C)C)c1O
IC50 [6]: 39000 nM

COc1ccc(CC2c3ccccc3C(=O)c3ccccc32)cc1O
IC50 [8]: 2300 nM
IC50 [6]: 7000 nM

COc1cccc(C=C2c3ccccc3C(=O)c3ccccc32)c1O
IC50 [9]: 360 nM
IC50 [8]: 910 nM
IC50 [10]: 3330 nM
IC50 [6]: 730 nM
IC50 [11]: 800 nM
IC50 [12]: 980 nM
IC50 [13]: 2020 nM
IC50 [14]: < 1000 nM
IC50 [15]: 20 nM
IC50 [16]: 4450 nM

COc1ccc(CC2c3ccccc3C(=O)c3ccccc32)cc1OC
IC50 [8]: > 10000 nM
IC50 [6]: 62000 nM

COC(=O)Nc1nc2cc(C(=O)c3cccs3)ccc2[nH]1 [NOCODAZOLE]
IC50 [1]: 110 nM
IC50 [2]: 300 nM
IC50 [17]: 50 nM
IC50 [3]: > 10000 nM
IC50 [18]: 300 nM
IC50 [19]: 70 nM
IC50 [4]: 150 nM
IC50 [5]: 140 nM
IC50 [20]: 50 nM
IC50 [21]: 70 nM
IC50 [7]: 170 nM
IC50 [22]: 60 nM
EC50 [23]: 82 nM

COc1cc(C=C2c3ccccc3C(=O)c3ccccc32)cc(OC)c1O
IC50 [9]: 150 nM
IC50 [8]: 630 nM
IC50 [10]: 3090 nM
IC50 [6]: 170 nM
IC50 [11]: 4130 nM
IC50 [12]: 620 nM
IC50 [13]: 720 nM
IC50 [14]: < 1000 nM
IC50 [15]: 240 nM
IC50 [16]: 7490 nM

O=C1c2ccccc2C(=Cc2ccc3c(c2)OCO3)c2ccccc21
IC50 [6]: 900 nM

COc1ccc(CC2c3ccccc3C(=O)c3ccccc32)cc1
IC50 [8]: 2600 nM
IC50 [6]: 25000 nM

COc1cc(C=C2c3ccccc3C(=O)c3ccccc32)cc(OC)c1OC
IC50 [8]: 10000 nM
IC50 [6]: 4000 nM

COc1ccc(C=C2c3ccccc3C(=O)c3ccccc32)c(O)c1
IC50 [8]: 1200 nM
IC50 [6]: 70 nM
IC50 [14]: 1200 nM

O=C1c2ccccc2C(=Cc2ccccc2)c2ccccc21
IC50 [8]: 4400 nM
IC50 [6]: 2000 nM

Cc1cc(C=C2c3ccccc3C(=O)c3ccccc32)cc(C)c1O
IC50 [8]: 910 nM
IC50 [6]: 800 nM

COc1ccc(CC2c3ccccc3C(=O)c3ccccc32)cc1OC(=O)c1ccccc1
IC50 [8]: > 10000 nM

COc1cc(C=C2c3ccccc3C(=O)c3ccccc32)ccc1O
IC50 [9]: 2830 nM
IC50 [8]: 630 nM
IC50 [10]: 2360 nM
IC50 [6]: 1400 nM
IC50 [11]: 2520 nM
IC50 [12]: 2970 nM
IC50 [13]: 2070 nM
IC50 [14]: < 1000 nM
IC50 [15]: 1510 nM
IC50 [16]: 3230 nM

O=C1c2ccccc2C(=Cc2ccc(O)cc2)c2ccccc21
IC50 [8]: 2500 nM
IC50 [6]: 800 nM

COc1ccc(/C=C\c2cc(OC)c(OC)c(OC)c2)cc1O [COMBRETASTATIN A4]
IC50 [6]: 20 nM

COc1cccc2c1C(=O)c1c(O)c3c(c(O)c1C2=O)C[C@@](O)(C(=O)CO)C[C@@H]3O[C@H]1C[C@H](N)[C@H](O)[C@H](C)O1 [DOXORUBICIN]
IC50 [9]: 60 nM
IC50 [10]: 1720 nM
IC50 [6]: 10 nM
IC50 [13]: 70 nM
IC50 [15]: 10 nM
IC50 [16]: 30 nM

O=C1c2ccccc2C(=Cc2ccc(O)c(O)c2)c2ccccc21
IC50 [9]: 30 nM
IC50 [8]: 1800 nM
IC50 [10]: < 10 nM
IC50 [6]: 60 nM
IC50 [11]: 40 nM
IC50 [12]: 1160 nM
IC50 [13]: 260 nM
IC50 [15]: 210 nM
IC50 [16]: 1620 nM

COc1cc(CC2c3ccccc3C(=O)c3ccccc32)cc(OC)c1OC
IC50 [8]: > 10000 nM
IC50 [6]: > 80000 nM

O=C1c2ccccc2C(=Cc2ccc(C(F)(F)F)cc2)c2ccccc21
IC50 [6]: > 20000 nM

CCOC(=O)c1ccc(C=C2c3ccccc3C(=O)c3ccccc32)cc1
IC50 [6]: 700 nM

COc1cc(C=C2c3ccccc3C(=O)c3ccccc32)cc(OC)c1
IC50 [8]: > 10000 nM
IC50 [6]: 600 nM

O=C1c2ccccc2C(=Cc2ccc([N+](=O)[O-])cc2)c2ccccc21
IC50 [6]: 3000 nM

O=C1c2ccccc2C(=Cc2cc(Br)c(O)c(Br)c2)c2ccccc21
IC50 [8]: 480 nM
IC50 [6]: 160 nM

O=C1c2ccccc2C(=Cc2cc(O)c(O)c(O)c2)c2ccccc21
IC50 [8]: > 10000 nM
IC50 [6]: 20000 nM
